Test results published in paper PMC6796888 (ACS Omega, 2019).
Converted amounts (≈) assume the structure as drawn.

How the values were obtained:
P. auroginosa MTCC 2453 [1] = test: In vitro screening, % growth inhibition at 250 μg/mL; assay type: cell-based, Pseudomonas auroginosa; settings: for inhibition at 250 µg/mL: Pseudomonas, MTCC2453, 24 h, read-out: % inhibition at 250 μg/mL
Method in brief: (§1)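 Test compounds dissolved in DMSO and diluted in test medium. Mid-log cultures diluted in nutrient broth to McFarland standard and treated with 250 μg/mL in 96-well plates, 37 °C, 160 rpm, 24 h. Growth read as OD at 580 nm; % inhibition calculated from absorbance against untreated growth. Run twice on different occasions.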

E. faecalis MTCC 439 [2] = test: as above; assay type: cell-based, Enterococcus faecalis; settings: for inhibition at 250 µg/mL: Enterococcus faecalis, MTCC439, 24 h, read-out: % inhibition at 250 μg/mL
Method in brief: as §1

S. pneumoniae MTCC 655 [3] = test: as above; assay type: cell-based, Streptococcus pneumoniae; settings: for inhibition at 250 µg/mL: Streptococcus pneumoniae, MTCC655, 24 h, read-out: % inhibition at 250 μg/mL
Method in brief: as §1

E. coli ATCC 25922 [4] = test: as above; assay type: cell-based, Escherichia coli; settings: for inhibition at 250 µg/mL: Escherichia coli, ATCC25922, 24 h, read-out: % inhibition at 250 μg/mL
Method in brief: as §1

P. aeruginosa = test: Synergistic assay with ciprofloxacin; assay type: cell-based
Hemolytic assay = assay type: cell-based; settings: human, human red blood cells (erythrocytes/PBS suspension)
Method in brief: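 Human blood from a healthy donor was collected in EDTA and spun at 2000 rpm for 10 min at room temperature. Erythrocytes were PBS-washed, made into a 10% (v/v) suspension and diluted 1:10. Test compound (400–3.125 μg/mL in PBS) mixed with an equal volume of this suspension, 1 h at 37 °C, then spun.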

P. auroginosa MTCC 2453 [5] = test: MIC by broth microdilution; assay type: cell-based, Pseudomonas auroginosa; settings: Pseudomonas, MTCC2453
S. typhimurium MTCC 3224 [6] = test: In vitro screening, % growth inhibition at 250 μg/mL; assay type: cell-based, Salmonella typhimurium; settings: 24 h
Method in brief: as §1

E. coli ATCC 25922 [7] = test: MIC by broth microdilution; assay type: cell-based; settings: Escherichia coli, ATCC25922
S. pneumoniae [8] = test: Time–kill curve assay; assay type: cell-based, Streptococcus pneumoniae; settings: up to 24 h
Method in brief: (§2)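 Nutrient broth inoculated with about 2 × 10^6 cells of fresh culture, two-fold diluted and exposed to test compound at MIC or 2MIC; untreated control included. Incubation at 37 °C, 160 rpm. At 0, 2, 4, 8 and 24 h, 100 μL was diluted in sterile saline, 50 μL plated on nutrient agar and colonies counted after 24 h at 37 °C. Duplicate; mean log10 CFU/mL plotted against time.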

E. coli biofilm [9] = test: Biofilm formation assessment by SEM; assay type: cell-based, Escherichia coli; settings: 24 h
Method in brief: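 Sterile glass pieces (10 mm2) placed in nutrient broth with 0.5% extra glucose and inoculated with fresh E. coli primary culture. […] Glass washed with PBS and fixed overnight in 2.5% glutaraldehyde/2% paraformaldehyde in 0.1 M phosphate buffer pH 7.4. Washed, dried, imaged by SEM; untreated control included.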

E. faecalis = test: Synergistic assay with ciprofloxacin; assay type: cell-based, Enterococcus faecalis
S. pneumoniae biofilm = test: Biofilm assessment by XTT assay; assay type: cell-based, Streptococcus pneumoniae
E. coli cells = test: Confocal laser microscopy with DAPI staining; assay type: cell-based, Escherichia coli; settings: MIC of 4l for 3 h
E. coli [10] = test: Growth kinetic studies; assay type: cell-based, Escherichia coli; settings: 2MIC and MIC
E. coli biofilm [11] = test: Biofilm assessment by XTT assay; assay type: cell-based, Escherichia coli; settings: for reduction in absorbance (biofilm, XTT): 24 h
Method in brief: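 Biofilms grown from 100 μL standardized cell suspension in nutrient broth with 0.5% extra glucose, 37 °C, 24 h, static. […] Washed again, XTT salt added for 90 min at 37 °C in the dark, A490 read. % inhibition taken from dose–response curves.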

E. coli [12] = test: Time–kill curve assay; assay type: cell-based, Escherichia coli
Method in brief: as §2

S. pneumoniae MTCC 655 [13] = test: MIC by broth microdilution; assay type: cell-based; settings: Streptococcus pneumoniae, MTCC655
S. typhimurium = test: Synergistic assay with ciprofloxacin; assay type: cell-based, Salmonella typhimurium
S. pneumoniae MTCC 655 [14] = test: Disk diffusion assay; assay type: cell-based, Streptococcus pneumoniae
E. coli [15] = test: Synergistic assay with ciprofloxacin; assay type: cell-based, Escherichia coli
S. pneumoniae [16] = test: Synergistic assay with ciprofloxacin; assay type: cell-based, Streptococcus pneumoniae
S. pneumoniae MTCC 655 [17] = test: Spot assay; assay type: cell-based, Streptococcus pneumoniae; settings: 2MIC, 6 h exposure
Method in brief: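 Mid-log S. pneumoniae MTCC 655 harvested and diluted in sterile PBS to McFarland standard. 2 mL suspension exposed to test compound at 2MIC, MIC or 0.5MIC, 37 °C, 160 rpm, 6 h. 2 μL spots put on nutrient agar, 37 °C for 24 h, growth scored +/−. Ciprofloxacin-treated positive and untreated negative controls. Triplicate, three occasions.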

E. coli ATCC 25922 [18] = test: Disk diffusion assay; assay type: cell-based, Escherichia coli
S. pneumoniae [19] = test: Growth kinetic studies; assay type: cell-based, Streptococcus pneumoniae; settings: 2MIC and MIC
E. faecalis MTCC 439 [20] = test: MIC by broth microdilution; assay type: cell-based; settings: Enterococcus faecalis, MTCC439
S. typhimurium MTCC 3224 [21] = test: MIC by broth microdilution; assay type: cell-based; settings: Salmonella enterica, MTCC3224|TYPHIMURIUM
[22] = P. aeruginosa, 4l combined with CIP
[23] = E. faecalis, 4l combined with CIP
[24] = S. typhimurium, 4l combined with CIP
[25] = S. pneumoniae, 4l combined with CIP

Structure (SMILES): CNC1=C([N+](=O)[O-])C2(C(=O)Nc3ccc([N+](=O)[O-])cc32)C2=C(CC(C)(C)CC2=O)O1 (stereo not shown) [Compound 4d]
- inhibition at 250 µg/mL (P. auroginosa MTCC 2453 [1]): 52.5%
- inhibition at 250 µg/mL (E. faecalis MTCC 439 [2]): 30.4%
- inhibition at 250 µg/mL (S. pneumoniae MTCC 655 [3]): 23.2%
- inhibition at 250 µg/mL (E. coli ATCC 25922 [4]): 36.1%

Structure (SMILES): CNC1=C([N+](=O)[O-])C2(C(=O)Nc3ccccc32)c2c(c3ccccc3oc2=O)O1 (stereo not shown) [Compound 4i]
- inhibition at 250 µg/mL (P. auroginosa MTCC 2453 [1]): 6.58%
- inhibition at 250 µg/mL (E. faecalis MTCC 439 [2]): 7.5%
- inhibition at 250 µg/mL (S. pneumoniae MTCC 655 [3]): 1.96%
- inhibition at 250 µg/mL (E. coli ATCC 25922 [4]): 15.4%

Structure (SMILES): CNC1=C([N+](=O)[O-])C2(C(=O)Nc3ccc(Cl)cc32)c2c(c3ccccc3oc2=O)O1 (stereo not shown) [Compound 4j]
- inhibition at 250 µg/mL (P. auroginosa MTCC 2453 [1]): 23.1%
- inhibition at 250 µg/mL (E. faecalis MTCC 439 [2]): 27.2%
- inhibition at 250 µg/mL (S. pneumoniae MTCC 655 [3]): 27.8%
- inhibition at 250 µg/mL (E. coli ATCC 25922 [4]): 45.8%

Structure (SMILES): CNC1=C([N+](=O)[O-])C2(C(=O)Nc3ccc(Br)cc32)c2c(c3ccccc3oc2=O)O1 (stereo not shown) [Compound 4k]
- inhibition at 250 µg/mL (P. auroginosa MTCC 2453 [1]): 4.61%
- inhibition at 250 µg/mL (E. faecalis MTCC 439 [2]): 18.1%
- inhibition at 250 µg/mL (S. pneumoniae MTCC 655 [3]): 19.7%
- inhibition at 250 µg/mL (E. coli ATCC 25922 [4]): 32%

Structure (SMILES): CNC1=C([N+](=O)[O-])C2(C(=O)Nc3ccccc32)C2=C(O1)C(=O)c1ccccc1C2=O (stereo not shown) [Compound 4l]
- FICI (P. aeruginosa; [22]): 1.06
- MIC in combination (P. aeruginosa; [22]): 15.63 µg/mL
- mode of interaction (P. aeruginosa; [22]): indifferent (An FIC index result of >0.5 but <4 was considered indifferent)
- MIC (P. aeruginosa; Pseudomonas aeruginosa, read-out: MIC alone): 250 µg/mL
- hemolysis at 1 h, 100 μg/mL (Hemolytic assay): 13%
- hemolysis at 1 h, 200 μg/mL (Hemolytic assay): 20%
- hemolysis at 1 h, 400 μg/mL (Hemolytic assay): 32%
- MIC (P. auroginosa MTCC 2453 [5]): 125 µg/mL (≈ 310 µM)
- % inhibition at 250 μg/mL (S. typhimurium MTCC 3224 [6]): complete inhibition
- % inhibition at 250 μg/mL (P. auroginosa MTCC 2453 [1]; P. auroginosa MTCC 2453, 250 μg/mL, 24 h): complete inhibition
- inhibition at 250 µg/mL (P. auroginosa MTCC 2453 [1]): 100%
- MIC (E. coli ATCC 25922 [7]): 125 µg/mL (≈ 310 µM)
- killing activity (time–kill) (S. pneumoniae [8]; 2MIC): almost completely killed bacterial cells
- killing activity (time–kill) (S. pneumoniae [8]; MIC): significant decrease in log10 CFU/mL
- biofilm appearance under SEM (E. coli biofilm [9]; 2MIC): very few scattered bacterial cells
- biofilm appearance under SEM (E. coli biofilm [9]; MIC): significant damage in biofilm formation
- FICI (E. faecalis; [23]): 0.27
- MIC in combination (E. faecalis; [23]): 3.90 µg/mL
- mode of interaction (E. faecalis; [23]): synergistic (Synergy and antagonism were defined by FIC indices of <0.5 and >4, respectively)
- MIC (E. faecalis; Enterococcus faecalis, read-out: MIC alone): 250 µg/mL
- effect on biofilm formation (XTT) (S. pneumoniae biofilm; even at MIC, 24 h): almost completely disrupted biofilm formation
- effect on biofilm formation (XTT) (S. pneumoniae biofilm; sub-MIC: MIC/2, MIC/4, MIC/8): significant reduction in biofilm formation
- effect on E. coli cells under confocal microscopy (DAPI) (E. coli cells): reduction in the number of living cells
- % inhibition at 250 μg/mL (E. faecalis MTCC 439 [2]; E. faecalis MTCC 439, 250 μg/mL, 24 h): complete inhibition
- inhibition at 250 µg/mL (E. faecalis MTCC 439 [2]): 100%
- continuous lag phase (no substantial growth) (E. coli [10]): 24 h
- reduction in absorbance (biofilm, XTT) (E. coli biofilm [11]; 2MIC (by order)): 80%
- reduction in absorbance (biofilm, XTT) (E. coli biofilm [11]; 4MIC (first of 4MIC, 2MIC, MIC by order)): 97%
- reduction in absorbance (biofilm, XTT) (E. coli biofilm [11]; MIC (by order)): 77%
- effect on biofilm formation (XTT) (E. coli biofilm [11]; sub-MIC: MIC/2, MIC/4, MIC/8): significant reduction in biofilm formation
- killing activity (time–kill) (E. coli [12]; 2MIC, after 24 h): complete eradication
- killing activity (time–kill) (E. coli [12]; MIC, up to 24 h): significant decrease in log10 CFU/mL
- MIC (S. pneumoniae MTCC 655 [13]): 125 µg/mL (≈ 310 µM)
- FICI (S. typhimurium; [24]): 1.01
- MIC in combination (S. typhimurium; [24]): 3.90 µg/mL
- mode of interaction (S. typhimurium; [24]): indifferent (An FIC index result of >0.5 but <4 was considered indifferent)
- MIC (S. typhimurium; Salmonella enterica, TYPHIMURIUM, read-out: MIC alone): 250 µg/mL
- additional opaque zone of inhibition (S. pneumoniae MTCC 655 [14]; 2MIC, MIC and 0.5MIC disks): 3 ± 1 mm
- clear zone of inhibition (S. pneumoniae MTCC 655 [14]; disk with 0.5MIC (62.5 μg/mL)): 14 mm
- clear zone of inhibition (S. pneumoniae MTCC 655 [14]; disk with 2MIC (250 μg/mL)): 17 mm
- clear zone of inhibition (S. pneumoniae MTCC 655 [14]; disk with MIC (125 μg/mL)): 15 mm
- % inhibition at 250 μg/mL (S. pneumoniae MTCC 655 [3]; S. pneumoniae MTCC 655, 250 μg/mL, 24 h): complete inhibition
- inhibition at 250 µg/mL (S. pneumoniae MTCC 655 [3]): 100%
- FICI (E. coli [15]; E. coli, 4l combined with CIP): 0.53
- MIC in combination (E. coli [15]; E. coli, 4l combined with CIP): 3.90 µg/mL
- MIC (E. coli [15]; Escherichia coli, read-out: MIC alone): 125 µg/mL
- FICI (S. pneumoniae [16]; [25]): 0.29
- MIC in combination (S. pneumoniae [16]; [25]): 3.90 µg/mL
- mode of interaction (S. pneumoniae [16]; [25]): synergistic (Synergy and antagonism were defined by FIC indices of <0.5 and >4, respectively)
- MIC (S. pneumoniae [16]; Streptococcus pneumoniae, read-out: MIC alone): 125 µg/mL
- growth in spot assay (in words) (S. pneumoniae MTCC 655 [17]): no S. pneumoniae growth
- additional opaque zone of inhibition (E. coli ATCC 25922 [18]; 2MIC, MIC and 0.5MIC disks): 3 ± 1 mm
- clear zone of inhibition (E. coli ATCC 25922 [18]; disk with 0.5MIC (62.5 μg/mL)): 14 mm
- clear zone of inhibition (E. coli ATCC 25922 [18]; disk with 2MIC (250 μg/mL)): 18 mm
- clear zone of inhibition (E. coli ATCC 25922 [18]; disk with MIC (125 μg/mL)): 17 mm
- continuous lag phase (no substantial growth) (S. pneumoniae [19]): 24 h
- MIC (E. faecalis MTCC 439 [20]): 250 µg/mL (≈ 620 µM)
- % inhibition at 250 μg/mL (E. coli ATCC 25922 [4]; E. coli ATCC 25922, 250 μg/mL, 24 h): complete inhibition
- inhibition at 250 µg/mL (E. coli ATCC 25922 [4]): 100%
- MIC (S. typhimurium MTCC 3224 [21]): 250 µg/mL (≈ 620 µM)
